Calls of active or inactive are those of the source. The calls are words filed in the database; no cut-off is given here. Where only a bound is given, the exact number is not on record here.

One data set concerns CCRF-CEM. Briefly: Induction of DNA damage in human CCRF-CEM cells assessed as formation of gamma-H2AX foci at 100 to 1000 nM after 2 hrs by DAPI staining-based confocal microscopy. In kind it is functional, cell-based. In outline:
(§1)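 Freshly purified human PBMCs (from healthy donors) or CCRF-CEM leukemia cells were used at 2 mil/mL in RPMI 1640 with 10% FBS, penicillin and streptomycin. Cells were dosed at 100 nM and 1 μM for 2 h at 37 °C. They were then fixed in 2% paraformaldehyde, cytospun and blocked in 5% BSA. Staining used anti-γ-H2AX with an Alexa 488 secondary and DAPI, and foci were imaged by confocal microscopy.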

The target in data set [1] is Tyrosyl-DNA phosphodiesterase 1 (Homo sapiens, UniProt Q9NUW8). Kind of data set: Inhibition of recombinant Tdp1 (unknown origin) assessed as decrease in hydrolysis of phosphodiester linkage between tyrosine residue and the 3' end of 5'-[32P]-DNA after 15 mins by PAGE analysis. In outline:
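The substrate was 5′-32P single-stranded oligo N14Y carrying a 3′-phosphotyrosine, at 1 nM, with 10 pM recombinant Tdp1. Products were run on 16% denaturing PAGE with phosphorimaging.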

For the next data set, the system named is SF-539. Kind of data set: Cytotoxicity against human SF539 cells after 48 hrs by SRB assay. The class given is functional. Particulars: SF-539, 48 h. The method, boiled down:
(§2)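 NCI-60 human cancer cell line screen. Five-concentration testing across 0.01 to 100 μM, done only for compounds selected from a one-concentration preliminary test. Read-out was GI50.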
(In general: Sulforhodamine B stains cellular protein and so reports cell mass.)

For data set [2], the target named is T1, DNA topoisomerase 1 (Homo sapiens) (UniProt P11387).
T1 sequence (whole entry): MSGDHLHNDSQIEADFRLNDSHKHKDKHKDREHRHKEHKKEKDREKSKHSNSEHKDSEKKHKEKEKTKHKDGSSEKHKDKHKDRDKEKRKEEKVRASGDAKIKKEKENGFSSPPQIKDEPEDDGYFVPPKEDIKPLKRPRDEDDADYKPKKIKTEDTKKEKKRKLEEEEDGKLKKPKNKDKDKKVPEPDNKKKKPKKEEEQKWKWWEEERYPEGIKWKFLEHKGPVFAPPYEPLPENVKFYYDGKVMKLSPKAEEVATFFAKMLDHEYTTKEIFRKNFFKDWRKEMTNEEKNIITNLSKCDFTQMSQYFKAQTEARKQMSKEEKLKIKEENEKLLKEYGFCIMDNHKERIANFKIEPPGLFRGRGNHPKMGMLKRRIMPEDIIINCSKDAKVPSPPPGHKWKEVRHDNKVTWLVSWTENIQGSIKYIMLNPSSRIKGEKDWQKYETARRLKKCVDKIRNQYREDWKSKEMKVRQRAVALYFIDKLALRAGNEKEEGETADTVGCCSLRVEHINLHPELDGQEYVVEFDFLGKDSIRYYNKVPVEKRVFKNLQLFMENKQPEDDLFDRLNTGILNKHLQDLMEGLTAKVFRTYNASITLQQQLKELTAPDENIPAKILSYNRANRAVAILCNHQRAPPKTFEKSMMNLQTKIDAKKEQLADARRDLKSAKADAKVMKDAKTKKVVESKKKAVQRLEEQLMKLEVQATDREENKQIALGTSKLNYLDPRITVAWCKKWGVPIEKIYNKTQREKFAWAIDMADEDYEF
Kind of data set: Inhibition of recombinant Top1 (unknown origin) assessed as increase in [32P]-DNA breaks at 0.1 to 100 uM after 20 mins by PAGE analysis. In outline: (§3)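 The substrate was a 3′-32P 117-bp oligonucleotide holding Top1 cleavage sites, at about 2 nM, with recombinant Top1. Compounds were tested at 0.1, 1.0, 10 and 100 μM. Reactions were stopped with 0.5% SDS and run on 20% denaturing PAGE.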

For data set [3], the target named is T2, Tyrosyl-DNA phosphodiesterase 2 (Homo sapiens, UniProt O95551).
T2 sequence (O95551 whole entry): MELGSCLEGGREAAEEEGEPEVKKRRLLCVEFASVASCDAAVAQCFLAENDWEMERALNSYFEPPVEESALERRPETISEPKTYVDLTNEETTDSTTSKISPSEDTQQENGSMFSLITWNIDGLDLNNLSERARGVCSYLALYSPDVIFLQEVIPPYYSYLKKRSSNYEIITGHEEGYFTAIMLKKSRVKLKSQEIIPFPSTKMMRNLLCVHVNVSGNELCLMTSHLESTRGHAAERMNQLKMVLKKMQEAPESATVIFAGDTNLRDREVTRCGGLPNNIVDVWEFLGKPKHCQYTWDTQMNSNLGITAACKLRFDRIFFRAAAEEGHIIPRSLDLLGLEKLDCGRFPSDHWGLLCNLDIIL
Briefly: (§4) Inhibition of recombinant human Tdp2 assessed as decrease in alpha 32P-cordycepin-3'-labeled DNA breaks after 15 mins by PAGE analysis. The method, boiled down:
(§5)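 The substrate was the 18-mer single-stranded TY18 oligo, α32P-cordycepin-3′-labeled, at 1 nM, with 25 pM recombinant human Tdp2. Products were run on 16% denaturing PAGE.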

The target in data set [4] is T3, Tyrosyl-DNA phosphodiesterase 2 (Homo sapiens) (UniProt O95551).
T3 sequence (whole entry): T2 sequence (O95551 whole entry)
The description is as §4. In outline: as §5

The subject of the next data set is HOP-62. Kind of data set: Cytotoxicity against human HOP62 cells after 48 hrs by SRB assay. The class given is functional. As to conditions: HOP-62, 48 h. The method, boiled down:
as §2

Another data set has as its system OVCAR-3. Briefly: Cytotoxicity against human OVCAR3 cells after 48 hrs by SRB assay. The class given is functional. Particulars: OVCAR-3, 48 h. In outline: as §2
The subject of another data set is MCF7. Briefly: Cytotoxicity against human MCF7 cells after 48 hrs by SRB assay. In kind it is functional. As to conditions: MCF7, 48 h. The method, boiled down:
as §2

Data set [5] has as its target T1, DNA topoisomerase 1 (Homo sapiens). Briefly: Suppressor activity at recombinant Top1 (unknown origin) assessed as decrease in [32P]-DNA breaks at 100 uM after 20 mins by PAGE analysis. In outline:
as §3

The subject of a further data set is SN12C. Briefly: Cytotoxicity against human SN12C cells after 48 hrs by SRB assay. In kind it is functional. The method, boiled down:
as §2

The next data set concerns PBMC. Briefly: Induction of DNA damage in human PBMC assessed as formation of gamma-H2AX foci at 100 to 1000 nM after 2 hrs by DAPI staining-based confocal microscopy. The class given is cell-based. As to conditions: 1 µM. In outline: as §1
The next data set relates to UACC-62. Briefly: Cytotoxicity against human UACC62 cells after 48 hrs by SRB assay. In kind it is functional. As to conditions: UACC-62, 48 h. The method, boiled down:
as §2

The target in data set [6] is T1, DNA topoisomerase 1 (Homo sapiens). Kind of data set: Poison activity at recombinant Top1 (unknown origin) assessed as inhibition of [32P]-DNA religation in drug-DNA-Top1 ternary complex at 0.1 to 10 uM after 20 mins by PAGE analysis. In outline: as §3
For data set [7] the target is unchanged. Kind of data set: Inhibition of recombinant Top1 (unknown origin) assessed as increase in [32P]-DNA breaks at 1 uM after 20 mins by PAGE analysis. The method, boiled down: as §3

Chain of Tyrosyl-DNA phosphodiesterase 1 (Q9NUW8 whole entry): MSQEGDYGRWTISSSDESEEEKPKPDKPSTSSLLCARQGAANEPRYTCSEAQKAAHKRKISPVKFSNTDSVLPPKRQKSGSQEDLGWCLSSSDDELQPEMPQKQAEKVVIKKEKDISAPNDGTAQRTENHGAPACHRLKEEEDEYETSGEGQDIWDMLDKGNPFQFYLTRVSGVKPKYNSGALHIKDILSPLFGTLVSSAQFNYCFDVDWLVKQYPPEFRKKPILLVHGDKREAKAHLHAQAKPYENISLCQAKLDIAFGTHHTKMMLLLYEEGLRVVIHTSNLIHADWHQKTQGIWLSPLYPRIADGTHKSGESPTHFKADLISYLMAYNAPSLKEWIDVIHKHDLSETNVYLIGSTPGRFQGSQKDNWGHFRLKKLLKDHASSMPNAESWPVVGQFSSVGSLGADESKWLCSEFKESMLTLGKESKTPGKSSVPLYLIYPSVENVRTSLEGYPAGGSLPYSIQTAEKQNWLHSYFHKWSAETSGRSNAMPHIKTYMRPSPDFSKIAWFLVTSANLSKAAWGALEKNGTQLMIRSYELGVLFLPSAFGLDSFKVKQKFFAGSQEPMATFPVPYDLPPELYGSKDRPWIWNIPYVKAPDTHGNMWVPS

Take `COc1cnc2c(c1)C(=O)c1c-2n(CCCNC2=NCCS2)c(=O)c2cc([N+](=O)[O-])ccc12`: the outcome (in the data set with CCRF-CEM; in data set [5]; in data set [6]) was Active. In addition, the IC50 in data set [1] lay in the range of 1000 to 12000 nM; in data set [3], 12000 to 37000 nM. Also, the inhibition result in data set [1] and in [4] was “Dose-dependent effect” throughout. Moreover, the concentration for 50% growth inhibition (GI50) with SF-539 was 36 nM; in the data set on HOP-62, 14 nM; in the data set on OVCAR-3 it was 137 nM; in the data set on MCF7, below 10 nM; in the data set on SN12C, below 10 nM; with UACC-62, below 10 nM. Moreover, the inhibition result in data set [2] was “Active”. Also, in the data set on PBMC, the Activity entry is recorded as “Non-Toxic”.

`COc1cc2c3c(n(CCCNCCO)c(=O)c2cc1OC)-c1cc2c(cc1C3=O)OCO2` [LMP-744]: the IC50 in data set [1] was 12000 to 111000 nM; in [3] it was 1000 to 12000 nM. Moreover, in the data set on SF-539, it took 40 nM to inhibit growth by half (GI50). Besides, the inhibition entry in data set [7] is “Active”.

For orientation: IC50 means the point on the concentration scale where inhibition reaches its midpoint. A word on the GI50: it is the concentration giving 50% growth inhibition.

The values above are taken from ChEMBL document CHEMBL4007513, “Synthesis and Biological Evaluation of the First Triple Inhibitors of Human Topoisomerase 1, Tyrosyl-DNA Phosphodiesterase 1 (Tdp1), and Tyrosyl-DNA Phosphodiesterase 2 (Tdp2)” (J Med Chem, 2017).
